Where two headings read alike, the source gives them in different places.
How the values were obtained:
[1] = test system: A375, B16F10 and SKMEL28 melanoma cell lines; assay: Dark and light cytotoxicity stated for all three melanoma cell lines; format: cell-based; details: read-out: dark EC50 values, toward all three melanoma cell lines
Outline: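 Log-phase A375, B16F10 and SKMEL28 melanoma cells were seeded and dosed with test compound (1 nM to 300 μM) in the dark. They were incubated 48 h, and viability was read by resazurin assay. EC50 is the concentration that reduces relative viability by 50%, taken from dose–response curves and reported as Log(EC50 ± SEM).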

[2] = Observations on stability and behaviour in solution; format: physicochemical; details: 37 °C, extended periods of time, absence of a light trigger
female C57BL/6J mice = assay: Maximum tolerated dose, dose escalation, intraperitoneal injection; format: in vivo, mouse
Outline: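 A dose-escalation safety study in mice used intraperitoneal injection at doses up to 100 mg kg−1. MTD was assigned from the appearance of observable toxicity.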

[3] = Singlet oxygen quantum yield by direct 1O2 phosphorescence, relative to [Ru; format: physicochemical; details: MeCN
B16F10 tumor = format: in vivo, C57BL/6NCrl mice; details: for protection from tumor growth (tumor-free mice): challenged with live B16F10 cells
Outline: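 B16F10 cells were treated in vitro with test compound (1.40 μM) plus light. Cells collected 4 h and 12 h post-treatment were pooled and injected SC into the left flank of female and male C57BL/6NCrl mice, with PBS as control. After 7 days, untreated B16F10 cells were injected into the right flank. Tumor growth and tumor-free survival were followed, and hazard ratios derived.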

SKMEL28 cells = assay: Photocytotoxicity at high fluence and irradiance, Modulight ML8500; format: cell-based, human
Outline: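 SKMEL28 photocytotoxicity was tested with a well-by-well illumination system that sets wavelength, fluence and irradiance separately for each well, allowing higher fluences and irradiances than whole-plate sources. Light-only control wells were included.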

[4] = test system: human melanoma SKMEL28 cells; assay: Cytotoxicity and photocytotoxicity, resazurin, 384-well, UTA; format: cell-based; details: visible vs. 733 nm

**Q.** With [Ru(tpbn)(dppn)(4-pic)]Cl2 [Compound 2] as the substance, how does the EC50 [1] read?
**A.** The EC50 was no less than 46.3 µM.

**Q.** What about the “stability to ligand dissociation” value [2] of the same substance?
**A.** The value was “completely stable”.

**Q.** And the “maximum tolerated dose (MTD)” value (female C57BL/6J mice)?
**A.** The value was 50 mg/kg.

**Q.** And the “ΦΔ (singlet oxygen quantum yield)” value ([3]; λex 630 nm)?
**A.** Its value is 0.93.

**Q.** And the “ΦΔ (singlet oxygen quantum yield)” value ([3]; λex 753 nm)?
**A.** Its value is 0.86.

**Q.** And the “protection from tumor growth (tumor-free mice)” value (B16F10 tumor; female C57BL/6 mice vaccinated with 2-PDT treated B16F10 cells)?
**A.** Its value is 80%.

**Q.** What about the hazard ratios (B16F10 tumor; female and male mice, vaccinated vs. unvaccinated) of the same substance?
**A.** Its hazard ratios is no more than 0.2.

**Q.** What about the “protection from tumor growth (tumor-free mice)” value (B16F10 tumor; male C57BL/6 mice vaccinated with 2-PDT treated B16F10 cells) of the same substance?
**A.** The value was 55%.

**Q.** What about the EC50 (SKMEL28 cells; 753 nm (200 J cm−2, 300 mW cm−2)) of the same substance?
**A.** Its EC50 is 2.02 µM.

**Q.** And the “photocytotoxicity with 976 nm” value (SKMEL28 cells; 976 nm regardless of the fluence (data not shown))?
**A.** The value was “ineffective”.

**Q.** What about the “reduction of cell viability” value (SKMEL28 cells; all light treatments except 810 nm, down to 2.5 μM) of the same substance?
**A.** Its value is no less than 60%.

**Q.** What about the “difference between the visible and NIR EC50 values” [4] of the same substance?
**A.** Its value is 5 fold.

**Q.** What does the source list for [Ru(tpbn)(phen)(4-pic)]Cl2 [Compound 8]?
**A.** EC50 [1]: ≥ 46.3 µM; ΦΔ (singlet oxygen quantum yield) ([3]; λex 455 nm (excitation maximum)): 0.17; ΦΔ (singlet oxygen quantum yield) ([3]; λex 630 nm): 0.10; ΦΔ (singlet oxygen quantum yield) ([3]; λex 753 nm): 0.10

— paper PMC8108386 (Chemical Science, 2020)
